Results from ChEMBL document CHEMBL1130251, “Enzymatic properties of the unnatural beta-L-enantiomers of 2',3'-dideoxyadenosine and 2',3'-didehydro-2',3'-dideoxyadenosine” (J Med Chem, 1997).

Legend:
[1] = compound: Nc1ncnc2c1ncn2[C@H]1CC[C@@H](CO)O1; assay: (§1) Inhibitory activity against bovine liver adenosine Kinase; NS, […]=nonsubstrate, noninhibitor/inhibitor; conditions: Bos taurus
In short: (§2)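 Adenosine kinase purified from bovine liver, 0.38–7.6 μg·mL⁻¹, at 37 °C. Medium: 100 mM Tris HCl pH 7.4, 100 mM KCl, 4.8 mg·mL⁻¹ BSA, 0.5 mM MgCl2, 1 mM ATP, test nucleoside. 5'-Phosphorylation monitored by C-18 HPLC (phosphate pH 6/acetonitrile gradient). Inhibition assessed against 50 μM adenosine.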

[2] = compound: Nc1ncnc2c1ncn2[C@H]1C=C[C@@H](CO)O1; assay: as §1; conditions: Bos taurus; in short: as §2

B1: Adenosine kinase (Toxoplasma gondii), Q9TVW2 (protein)
chain: MAVDSSNSATGPMRVFAIGNPILDLVAEVPSSFLDEFFLKRGDATLATPEQMRIYSTLDQFNPTSLPGGSALNSVRVVQKLLRKPGSAGYMGAIGDDPRGQVLKELCDKEGLATRFMVAPGQSTGVCAVLINEKERTLCTHLGACGSFRLPEDWTTFASGALIFYATAYTLTATPKNALEVAGYAHGIPNAIFTLNLSAPFCVELYKDAMQSLLLHTNILFGNEEEFAHLAKVHNLVAAEKTALSTANKEHAVEVCTGALRLLTAGQNTGATKLVVMTRGHNPVIAAEQTADGTVVVHEVGVPVVAAEKIVDTNGAGDAFVGGFLYALSQGKTVKQCIMCGNACAQDVIQHVGFSLSFTSLPC
**Q.** Which Km [1] does the source give for B1 here?
**A.** NS, NI/Ado

**Q.** What about the Km [2] of the same protein?
**A.** NS, NI/Ado
